Screening results as filed in PubChem BioAssay.
KLK7 zymogen act: proKLK7 zymogen activators, primary screen, biochemical, fluorescence intensity; AID 652039, 2013; Kallikrein-7 (Homo sapiens), P49862; purified proKLK7, EDANS-DABCYL substrate fluorescence; 100% is mature enzyme control, 0% vehicle; 370,000 tested, 0.9% active; activation, % at 7 µM;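 active means activation above the mean of all tested compounds plus 3 SD, computed per campaign excluding outliers beyond control limits, cut at about 13% in these data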
Target sequence (P49862 whole entry, looked up): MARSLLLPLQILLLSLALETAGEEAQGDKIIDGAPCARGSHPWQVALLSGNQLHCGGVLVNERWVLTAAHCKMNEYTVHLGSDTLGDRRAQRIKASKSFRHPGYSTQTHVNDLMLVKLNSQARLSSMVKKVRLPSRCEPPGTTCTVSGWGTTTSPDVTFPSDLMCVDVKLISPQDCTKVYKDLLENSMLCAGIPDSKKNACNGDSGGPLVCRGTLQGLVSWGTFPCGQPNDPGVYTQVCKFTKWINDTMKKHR
proCasp3 act: activators of human procaspase-3 D3A mutant, primary screen, biochemical, absorbance, PC-3 D3A mutant, single concentration; Caspase-3 (Homo sapiens), P42574; recombinant procaspase-3 D3A, Ac-DEVD-pNA absorbance 405 nm; 330,000 tested, 0.11% active; activation, % at 8.5 µM;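 active means activation above the mean of all tested compounds plus 3 SD, cut at about 21% in these data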;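 further: 0% = DMSO alone and 100% = DMSO wells spiked with extra 5 µM PC-3 D3A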
Target sequence (P42574 whole entry D9A/D28A/D175A): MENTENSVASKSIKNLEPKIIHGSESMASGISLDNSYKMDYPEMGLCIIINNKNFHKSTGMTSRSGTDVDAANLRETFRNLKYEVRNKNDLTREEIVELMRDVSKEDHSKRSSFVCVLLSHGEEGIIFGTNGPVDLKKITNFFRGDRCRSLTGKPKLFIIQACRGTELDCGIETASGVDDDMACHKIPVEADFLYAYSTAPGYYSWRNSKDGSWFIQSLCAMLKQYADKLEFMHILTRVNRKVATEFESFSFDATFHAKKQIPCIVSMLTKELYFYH
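Assay system – Procaspase-3 D3A mutant · Benchmarks – DMSO low control, extra-enzyme high control · Technique – 405 nm absorbance of p-nitroaniline, reads at 0 and 120 min · Doses – 8.5 µM nominal · Measure – % activation between DMSO and enzyme-spiked controls · Also added – Ac-DEVD-pNA chromogenic peptide substrate · Schedule – 1 h compound preincubation, 2 h substrate hydrolysis at 25 °C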
Neddyl block: inhibitors of cullin neddylation, primary screen, biochemical, TR-FRET, uHTS, NAE and Ubc12. NEDD8-conjugating enzyme Ubc12 (Homo sapiens) + NEDD8-activating enzyme E1 regulatory …. calls only at 25 µM. 360,000 tested, 0.58% active; in the data active means inhibition above about 36%
proCasp7 act: procaspase-7 activators, primary screen, counter-screen for procaspase-3 activator project, biochemical, absorbance, HTS, human; Caspase-7 (Homo sapiens), P55210; activation, % at 8.5 µM; 330,000 tested, 0.093% active; recombinant procaspase-7, Ac-DEVD-pNA absorbance 405 nm; D23A/D198A/D206A triple mutant, cannot self-cleave; scale: DMSO 0, 5 µM enzyme 100;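 active means percent activation above the screen-wide mean plus 3 SD, cut at about 25% in these data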
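Test system: Procaspase-7 triple mutant (PC-7 D3A). Also added: Ac-DEVD-pNA substrate, 400 µM as added. Schedule: 1 h enzyme–compound preincubation and 2 h substrate reaction, both 25 °C. Signal: p-Nitroaniline absorbance at 405 nm, read at 0 and 120 min. Control set: low DMSO alone, high DMSO plus 5 µM PC-7.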
KLK7 act conf: proKLK7 zymogen activators, confirmation, biochemical, fluorescence intensity, triplicate; shares compounds with KLK7 zymogen act; purified proKLK7, EDANS-DABCYL substrate fluorescence; scaled: vehicle 0, mature enzyme 100; activation, % at 7 µM; 3,200 tested, 68% active;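 active means activation, as change over the incubation, above the mean of all tested compounds plus 3 SD, cut at about 13% in these data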
EDANS-DABCYL int: EDANS-DABCYL substrate optical interference, artefact control for kallikrein-7 zymogen activator project, biochemical, fluorescence intensity, high throughput. shares compounds with KLK7 zymogen act. no enzyme, 4 h; solvent 0%, active enzyme control 100%. activation, % at 7 µM. 3,200 tested, 80% active. AID 686952, 2013;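 active means activation above the all-compound mean plus 3 SD, ignoring values outside control-based bounds, cut at about 4.8% in these data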;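 further: value is the 4 h activation minus the activation read at time zero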
Active calls of the source: *; i = inactive; . = no result given. The list is not random: actives were taken first. Their share in the collection is about 1.6%.

SMILES	KLK7 zymogen act	proCasp3 act	Neddyl block	proCasp7 act	KLK7 act conf	EDANS-DABCYL int
C[C@H]1C2CC(OC(=O)Nc3cccc(Cl)c3)C(C2)[C@H]2CCCCN21 (stereo not given in full)	0	.	.	.	.	.
Cc1ccc(CCNC(=O)c2coc3nc4ccccc4nc23)cc1	3	-44	i	1	.	.
COc1ccc(NC(=O)COc2ccc(/C=N/NC(=O)c3cccnc3)cc2OC)cc1	20*	-2	i	1	-272	-182
C=CCNC(=S)NNC(=O)c1cccn(Cc2ccc(Cl)c(Cl)c2)c1=O	22*	1	i	-1	33*	36*
N#Cc1cccc(S(=O)(=O)NCC(=O)OCC(=O)NCc2ccccc2)c1	0	4	i	8	.	.
COc1ccc(S[C@]2(C(=O)N3CCN(c4ncccn4)CC3)CC(=O)N(C(=O)c3ccccc3)[C@@H]2c2ccc(OC)cc2)cc1	0	.	.	.	.	.
CNC(=O)OCc1cocc1COC(=O)NC	42*	.	i	.	0	0
O=c1oc2cc(O)ccc2cc1-c1nc2ccccc2o1	108*	.	i	.	61*	73*
Cc1ccc(-c2csc3nc4cc(C(=O)NC5CCC(O)CC5)ccc4c(=O)n23)cc1 (stereo not given)	-11	-3	i	-9	.	.
CSCC[C@H](NC(=O)[C@H](Cc1ccccc1)n1c(=O)[nH]c2ccccc2c1=O)C(=O)N1CCC[C@H]1C(=O)O	0	2	i	2	.	.
CCOC(=O)C1CSCCS(=O)(=O)N1Cc1cccc(F)c1 (stereo not given)	0	.	.	.	.	.
CCOC(=O)c1nn(-c2cccc(C)c2)c2nc(-c3ccccc3)c(C#N)c(=O)n12	1	-3	i	2	.	.
O=C1[C@H](c2ccccc2)[C@@H](c2ccncc2)N1c1ccncc1	0	.	.	.	.	.
Cc1ccc2cc(C#N)c(N3CCN(C)CC3)nc2c1	3	3	i	-2	.	.
COc1cc(OCc2ccccc2)c2c(CCC(=O)O)cc(=O)oc2c1	89*	.	.	.	59*	58*
CCCCc1cc(=O)oc2c(CN(C)C)c(O)ccc12	55*	6	.	9	63*	66*
COc1ccc(C2CC(c3ccccc3Br)=NN2c2ccc(S(N)(=O)=O)cc2)cc1 (stereo not given)	-115	21	.	16	.	.
O=C(O)c1ccc(N/N=C/c2ccc(-c3ccccc3Cl)o2)cc1	-1	-29	.	-68	.	.
O=c1c2cc(N3CCOCC3)ccc2[nH]c(=S)n1CCCN1CCCC1	114*	-2	.	-10	25*	27*
Cc1ccc(OCc2cc(C(=O)N(C)Cc3cnc4ccccn34)no2)cc1C	0	1	i	2	.	.
COc1ccc2oc3cc(NCCN(C)C)ccc3c(=O)c2c1	66*	.	i	.	80*	79*
O=C1CCCC2=C1C(c1ccncc1)n1c(nc3ccccc31)N2 (stereo not given)	47*	0	.	4	63*	75*
N=C1C(c2nc3ccccc3[nH]2)=C(O)CN1c1ccccc1	0	14	i	2	.	.
CCCc1cc(=O)oc2c(CN3CCN(C)CC3)c(O)c(Cl)cc12	60*	-2	.	0	71*	76*
O=C1CCCC2=C1C(c1cccs1)n1nc(SCc3ccccc3F)nc1N2 (stereo not given)	-10	1	.	0	.	.
SMILES	KLK7 zymogen act	proCasp3 act	Neddyl block	proCasp7 act	KLK7 act conf	EDANS-DABCYL int
Cc1ccc(-c2n[nH]c(=S)n2/N=C/C=C/c2ccccc2[N+](=O)[O-])cc1	-1	-13	i	-14	.	.
O=C(O)c1cccc(CN2C(=O)SC(Nc3cccc4ccccc34)C2=O)c1 (stereo not given)	60*	-10	i	-44	62*	69*
Cc1cccn2c(=O)c3cc(C(=O)NCCCN4CCCC4=O)n(C)c3nc12	14*	4	.	-5	7	15*
CCOC(=O)CNS(=O)(=O)c1ccc2c3c(cccc13)C(=O)N2CC	77*	-5	.	7	64*	69*
S=c1[nH]c2ccccc2n2c(=S)[nH]nc12	-1	-11	i	-17	.	.
O=C(CSc1nnc(-c2ccccc2)n1-c1ccc(Cl)cc1)Nc1ccccc1-c1ccccc1	1	.	.	.	.	.
COc1ccc(OC)c(/C=N/NC(=O)CC2C(=O)NN=C2C)c1 (stereo not given)	77*	-4	.	9	45*	39*
CCOC(=O)CC1(CC(=O)OCC)NC(=O)c2c(C)sc(C(=O)OCC)c2N1	13*	-1	.	2	4	4.3*
CC1Cc2ccccc2N1C(=O)Cn1cnc2ccccc21 (stereo not given)	0	2	i	3	.	.
Cc1ccccc1/C=N\NC(=O)c1ccc(Cn2cccn2)o1	0	2	i	-8	.	.
COc1ccc2c(c1)c1ncn(CCN3CCCCC3)c(=O)c1n2C	17*	8	.	-2	1	0
O=C(N/N=C/c1sc(N2CCOCC2)nc1-c1ccccc1)c1ccccc1Cl	0	9	.	0	.	.
COc1ccc(NC(=O)N(C)[C@H]2C[C@H]3c4[nH]c5ccccc5c4CCN3C(=O)[C@H]2[C@H](C)O)cc1	88*	.	.	.	8	9.5*
CN(CCCOC(=O)c1cc2ccccc2o1)C1CN(Cc2cn(Cc3ccc([N+](=O)[O-])cc3)nn2)S(=O)(=O)C1 (stereo not given)	1	.	.	.	.	.
CN(C(=O)Nc1ccc(F)cc1)[C@H]1C[C@H]2c3[nH]c4ccccc4c3CCN2C(=O)[C@H]1CO	2	.	i	.	.	.
CCCCn1c(=O)nc2n(-c3ccccc3)c3ccccc3cc-2c1=O	15*	-4	.	-14	16*	24*
O=C(NC1CCCC1)c1ccc2c(c1)N(Cc1ccc(F)cc1)CCS2	-34	-4	i	2	.	.
COc1ccc2noc3c2c1C(=O)c1ccccc1-3	25*	0	i	-2	-39	-31
Nc1nc(-c2ccc3c(c2)CCCC3)cs1	1	-2	i	-3	.	.
Cc1ccc(-n2nc3ccc(N)cc3n2)c(C)c1	40*	-23	.	-11	77*	76*
CC(=NN1CCN(c2ccccn2)CC1)c1ccccc1O	1	.	.	.	.	.
